Assay results published in PubChem BioAssay AID588806 (The Scripps Research Institute Molecular Screening Center, 2011).

Biological target: Palmitoyl-protein thioesterase ABHD10, mitochondrial (Mus musculus) (UniProt Q6PE15)
Test: in situ ABHD10 inhibition, late-stage follow-up, PME-1 inhibitor project, cell-based, competitive gel ABPP, fluorescence, mouse (AID 588806)
Settings: BW5147 mouse T cells, in situ FP-Rh gel ABPP, 4 h, stronger effect = higher value
Outline: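 test system = in situ endogenous ABHD10, murine T cells derived from BW5147 | buffer or medium = serum-free RPMI for cell treatment, homogenate at 1 mg/mL protein | doses = three test concentrations per compound, 0.25, 0.1 and 0.05 µM | timing = compound 4 h 37 °C, probe 30 min 25 °C | detection = in-gel fluorescence after SDS-PAGE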

Sequence of Palmitoyl-protein thioesterase ABHD10, mitochondrial (Mus musculus) (Q6PE15 whole entry, looked up): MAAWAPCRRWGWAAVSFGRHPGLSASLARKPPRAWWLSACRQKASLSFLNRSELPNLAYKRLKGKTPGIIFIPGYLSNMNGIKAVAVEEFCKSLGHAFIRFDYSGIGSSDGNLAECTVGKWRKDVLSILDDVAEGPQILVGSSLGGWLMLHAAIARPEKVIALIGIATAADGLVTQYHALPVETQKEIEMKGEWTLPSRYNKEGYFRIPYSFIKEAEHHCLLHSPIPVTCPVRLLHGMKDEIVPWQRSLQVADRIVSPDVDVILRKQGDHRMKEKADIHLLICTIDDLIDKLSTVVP

Q: What does the source list for C=CCOC(=O)N1C(=O)[C@@](CC)(c2ccc(C)cc2)N1C(=O)OCC=C?
A: inhibition (at 0.25 µM): 70%; inhibition (inhibition, at 0.05 µM): 40%; inhibition (inhibition, at 0.1 µM): 60%

Q: How did the inhibition (at 0.25 µM) turn out when CC[C@@]1(c2ccc(C)cc2)C(=O)N(C(=O)OC(C)C)N1C(=O)OC(C)C was run?
A: 90%

Q: What about the inhibition (inhibition, at 0.05 µM) of the same compound?
A: 75%

Q: And the inhibition (inhibition, at 0.1 µM)?
A: 70%

Q: With CCCOC(=O)N1C(=O)[C@@](CC)(c2ccc(C)cc2)N1C(=O)OCCC as the compound, how does the inhibition (at 0.25 µM) read?
A: 90%

Q: And the inhibition (inhibition, at 0.05 µM)?
A: 60%

Q: What about the inhibition (inhibition, at 0.1 µM) of the same compound?
A: 80%
